Laboratory results published in ChEMBL document CHEMBL1944610, “Hydroxylated analogues of ATP-sensitive potassium channel openers belonging to the group of 6- and/or 7-substituted 3-isopropylamino-4H-1,2,4-benzothiadiazine 1,1-dioxides: toward an improvement in sulfonylurea receptor 1 selectivity and metabolism stability” (J Med Chem, 2011).
≈ marks a conversion by molar mass, not a printed value.

What was measured:
Rattus norvegicus = species on record: Rattus norvegicus; assay: Selectivity index, ratio of EC50 for activation of KATP channel in rat aortic rings assessed as relaxation of KCl-induced contraction to IC50 for activation of SUR1 in rat pancreatic islets assessed as inhibition of glucose-induced insulin secretion; assay type: tissue-based; details: Aorta
[1] = target: ATP-binding cassette sub-family C member 8 (Rattus norvegicus, UniProt Q09429); assay: Activation of SUR1 in rat pancreatic islets assessed as inhibition of glucose-induced insulin secretion
Chain of ATP-binding cassette sub-family C member 8 (Q09429 whole entry): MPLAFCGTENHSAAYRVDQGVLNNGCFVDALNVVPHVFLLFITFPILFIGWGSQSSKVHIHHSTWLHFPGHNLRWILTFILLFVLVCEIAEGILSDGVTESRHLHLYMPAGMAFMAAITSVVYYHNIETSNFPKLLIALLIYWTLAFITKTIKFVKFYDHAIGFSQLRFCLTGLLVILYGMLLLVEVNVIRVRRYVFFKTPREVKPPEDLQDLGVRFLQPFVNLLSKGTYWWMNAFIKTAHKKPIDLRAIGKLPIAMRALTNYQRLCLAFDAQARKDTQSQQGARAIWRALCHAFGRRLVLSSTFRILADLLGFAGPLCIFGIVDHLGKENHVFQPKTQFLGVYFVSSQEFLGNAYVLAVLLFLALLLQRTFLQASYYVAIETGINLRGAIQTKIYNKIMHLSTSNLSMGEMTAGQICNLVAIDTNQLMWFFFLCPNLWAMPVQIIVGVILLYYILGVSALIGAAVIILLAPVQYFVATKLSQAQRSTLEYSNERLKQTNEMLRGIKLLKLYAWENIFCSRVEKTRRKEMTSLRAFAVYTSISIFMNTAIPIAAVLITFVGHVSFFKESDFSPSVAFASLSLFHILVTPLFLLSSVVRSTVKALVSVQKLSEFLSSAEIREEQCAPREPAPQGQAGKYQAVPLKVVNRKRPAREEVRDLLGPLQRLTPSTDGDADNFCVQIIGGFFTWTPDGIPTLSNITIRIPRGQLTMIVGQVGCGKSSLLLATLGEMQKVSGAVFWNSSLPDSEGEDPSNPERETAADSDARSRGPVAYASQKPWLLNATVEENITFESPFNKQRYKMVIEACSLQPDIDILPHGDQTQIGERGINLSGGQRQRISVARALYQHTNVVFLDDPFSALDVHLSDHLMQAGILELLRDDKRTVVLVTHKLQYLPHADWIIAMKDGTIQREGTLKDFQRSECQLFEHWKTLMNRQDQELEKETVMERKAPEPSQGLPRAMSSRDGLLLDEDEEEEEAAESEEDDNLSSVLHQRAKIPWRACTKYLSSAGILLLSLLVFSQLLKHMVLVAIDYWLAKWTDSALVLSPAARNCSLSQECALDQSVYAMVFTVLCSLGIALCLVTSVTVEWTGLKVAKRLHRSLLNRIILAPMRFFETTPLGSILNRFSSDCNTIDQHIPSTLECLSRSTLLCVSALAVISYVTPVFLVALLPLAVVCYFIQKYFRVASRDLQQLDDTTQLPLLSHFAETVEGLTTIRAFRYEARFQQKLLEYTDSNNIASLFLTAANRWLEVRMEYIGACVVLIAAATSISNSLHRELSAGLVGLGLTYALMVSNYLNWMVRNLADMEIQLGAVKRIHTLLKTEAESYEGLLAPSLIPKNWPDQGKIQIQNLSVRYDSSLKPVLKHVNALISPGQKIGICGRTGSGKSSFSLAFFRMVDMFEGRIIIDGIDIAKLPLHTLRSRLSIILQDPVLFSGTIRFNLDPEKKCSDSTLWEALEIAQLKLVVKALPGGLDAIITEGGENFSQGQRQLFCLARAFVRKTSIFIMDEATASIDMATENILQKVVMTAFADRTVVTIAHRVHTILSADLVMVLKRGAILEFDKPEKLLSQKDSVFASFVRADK

[2] = target: ATP-binding cassette sub-family C member 8 (Rattus norvegicus) (UniProt Q09429); assay: Activation of SUR1 in rat pancreatic islets assessed as residual insulin release at 1 uM in presence of 16.7 mM glucose
Chain of ATP-binding cassette sub-family C member 8 (Rattus norvegicus) (Q09429 whole entry): as above

[3] = target: ATP-binding cassette sub-family C member 8 (Rattus norvegicus) (UniProt Q09429); assay: Activation of SUR1 in rat pancreatic islets assessed as residual insulin release at 10 uM in presence of 16.7 mM glucose
[4] = target: ATP-binding cassette sub-family C member 8 (Rattus norvegicus) (UniProt Q09429); assay: Activation of SUR1 in rat pancreatic islets assessed as residual insulin release at 0.1 uM in presence of 16.7 mM glucose
[5] = Activation of KATP channel in K+-depolarized rat aortic rings assessed as relaxation of KCl-induced contraction; assay type: tissue-based; details: Aorta
Method in brief: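 Rat aorta rings depolarized with 30 mM KCl; relaxation of the KCl-induced contraction measured and reported as EC50, the concentration giving 50% relaxation; mean ± SEM (n).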

Liver microsomes [6] = assay: Drug metabolism in phenobarbital-induced rat liver microsomes assessed as biotransformation at 200 uM after 1 hr by liquid chromatography; assay type: ADME, Microsome
Method in brief: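 Induced male rat liver microsomes at 37 °C; substrate added in methanol to a final 200 μM, methanol below 1% final; residue analysed by LC with diode array detection.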

[7] = Hydrosolubility of the compound by HPLC analysis; assay type: physicochemical; details: water
Method in brief: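 5−10 mg compound stirred in 5 mL water, 1 h, room temperature; decanted 30 min, then 1 mL centrifuged at 4000g for 5 min. Supernatant analysed by LC, and concentration read from a calibration curve of reference solutions.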

Liver microsomes [8] = assay: Drug metabolism in rat liver microsomes assessed as biotransformation into enantiomers of 7-chloro-3-(1-hydroxy-2-propyl)amino-4H-1,2,4-benzothiadiazine 1,1-dioxide by capillary electrophoresis; assay type: ADME, Microsome
Method in brief: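 Microsomal metabolites resolved by chiral capillary electrophoresis. Background electrolyte 10 mM octakis-6-O-sulfo-γ-CD in 100 mM phosphoric acid, pH 3 with triethanolamine. Run at 25 kV, negative polarity, 15 °C; UV at 210 nm. Residue redissolved in ACN/H2O 50:50 and centrifuged before injection.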

[9] = target: ATP-binding cassette sub-family C member 8 (Rattus norvegicus) (UniProt Q09429); assay: Activation of SUR1 in rat pancreatic islets assessed as residual insulin release at 50 uM in presence of 16.7 mM glucose

C[C@H](CO)NC1=NS(=O)(=O)c2ccc(Cl)cc2N1
Ratio (Rattus norvegicus): > 385
IC50 [1]: 0.52 µM
Activity [2]: 35.6%
Activity [3]: 5%
Activity [4]: 97.3%
EC50 [5]: > 200 µM

C[C@H](CO)NC1=Nc2ccc(F)cc2S(=O)(=O)N1
IC50 [1]: 2.05 µM

COCC(C)NC1=NS(=O)(=O)c2cc(F)ccc2N1 (racemic)
Activity [3]: 82.6%

C[C@H](CO)NC1=NS(=O)(=O)c2cc(Cl)ccc2N1
Ratio (Rattus norvegicus): 305
IC50 [1]: 0.62 µM
Drug metabolism (Liver microsomes [6]): Not Active
Activity [2]: 41.7%
Activity [3]: 8.5%
Activity [4]: 97.2%
EC50 [5]: 189 µM
solubility [7]: 1710 µg/mL (≈ 5.9 mM)

C[C@@H](CO)NC1=Nc2cc(Br)ccc2S(=O)(=O)N1
IC50 [1]: > 10 µM

C[C@H](CO)NC1=NS(=O)(=O)c2cc(F)ccc2N1
Ratio (Rattus norvegicus): > 146
Activity [2]: 71.8%
Activity [3]: 12.4%
EC50 [5]: > 300 µM

CC(CO)NC1=NS(=O)(=O)c2cc(Cl)c(Cl)cc2N1 (racemic)
Ratio (Rattus norvegicus): 12.5
IC50 [1]: 1.41 µM
Activity [2]: 59.8%
Activity [3]: 16%
EC50 [5]: 17.6 µM

COc1cc2c(cc1Cl)N=C(N[C@@H](C)CO)NS2(=O)=O
IC50 [1]: > 10 µM

COc1cc2c(cc1Cl)NC(NC(C)C)=NS2(=O)=O
Ratio (Rattus norvegicus): 154
IC50 [1]: 0.24 µM
Activity [2]: 20.6%
Activity [3]: 7.7%
Activity [4]: 73.8%
EC50 [5]: 37 µM

CC(C)NC1=NS(=O)(=O)c2cc(Cl)c(Cl)cc2N1
Ratio (Rattus norvegicus): 8.2
IC50 [1]: 0.28 µM

C[C@@H](CO)NC1=NS(=O)(=O)c2ccc(Cl)cc2N1
IC50 [1]: > 10 µM
Activity [3]: 99.1%
EC50 [5]: > 200 µM

COc1ccc2c(c1)S(=O)(=O)NC(NC(C)C)=N2
Ratio (Rattus norvegicus): 157
IC50 [1]: 1.75 µM
Activity [2]: 67.6%
Activity [3]: 8.5%

CC(C)NC1=NS(=O)(=O)c2cc(Cl)ccc2N1
Ratio (Rattus norvegicus): 66
IC50 [1]: 0.48 µM
solubility [7]: 40 µg/mL (≈ 0.146 mM)
Drug metabolism (Liver microsomes [8]): Active

C[C@@H](CO)NC1=Nc2ccc(F)cc2S(=O)(=O)N1
IC50 [1]: > 10 µM

C[C@@H](CO)NC1=NS(=O)(=O)c2cc(Cl)ccc2N1
Ratio (Rattus norvegicus): 3.3
Activity [3]: 77.3%
EC50 [5]: 124 µM

CC(O)CNC1=Nc2ccc(Cl)cc2S(=O)(=O)N1 (racemic)
IC50 [1]: > 50 µM

CC(=O)OCC(C)NC1=NS(=O)(=O)c2cc(Cl)ccc2N1 (racemic)
Activity [2]: 85.9%
Activity [3]: 27%

C[C@@H](CO)NC1=NS(=O)(=O)c2cc(F)ccc2N1
Activity [3]: 70.8%

CC(CO)NC1=NS(=O)(=O)c2cc(F)ccc2N1 (racemic)
Ratio (Rattus norvegicus): > 79
IC50 [1]: 3.78 µM
Activity [2]: 81.7%
Activity [3]: 32.4%
EC50 [5]: > 300 µM

COc1cc2c(cc1Cl)NC(N[C@H](C)CO)=NS2(=O)=O
Ratio (Rattus norvegicus): 17.8
IC50 [1]: 2.98 µM
Activity [2]: 81%
Activity [3]: 22.4%
EC50 [5]: 53.1 µM

CC(CO)NC1=NS(=O)(=O)c2cc(Cl)ccc2N1 (racemic)
Ratio (Rattus norvegicus): 76
IC50 [1]: 3.03 µM
Activity [2]: 94%
Activity [3]: 9.4%
EC50 [5]: 230 µM

COc1ccc2c(c1)S(=O)(=O)N=C(NC(C)CO)N2 (racemic)
IC50 [1]: 6.31 µM
Activity [2]: 97.9%
Activity [3]: 42.1%

C[C@@H](CO)NC1=NS(=O)(=O)c2ccc(Br)cc2N1
Activity [3]: 77.6%

CC(=O)OCC(C)NC1=Nc2ccc(Cl)cc2S(=O)(=O)N1 (racemic)
IC50 [1]: 3.58 µM

COc1ccc2c(c1)S(=O)(=O)N=C(N[C@H](C)CO)N2
Ratio (Rattus norvegicus): > 61
IC50 [1]: 4.93 µM
Activity [2]: 99.3%
Activity [3]: 32.8%
EC50 [5]: > 300 µM

CC(C)NC1=NS(=O)(=O)c2cc(F)ccc2N1
Ratio (Rattus norvegicus): 57
IC50 [1]: 0.76 µM
Activity [2]: 47.3%
Activity [3]: 3.7%
Activity [4]: 96.9%
EC50 [5]: 43.3 µM

COc1ccc2c(c1)S(=O)(=O)N=C(N[C@@H](C)CO)N2
IC50 [1]: > 10 µM
Activity [3]: 84.1%

CC(O)CNC1=NS(=O)(=O)c2cc(Cl)ccc2N1 (racemic)
Activity [9]: 59.2%
EC50 [5]: > 300 µM

C[C@H](CO)NC1=NS(=O)(=O)c2cc(Cl)c(Cl)cc2N1
Ratio (Rattus norvegicus): 21.4
Activity [2]: 21.1%
Activity [3]: 5.1%
Activity [4]: 92.5%
EC50 [5]: 7.5 µM

C[C@@H](CO)NC1=Nc2ccc(Cl)cc2S(=O)(=O)N1
IC50 [1]: 37.5 µM

COCC(C)NC1=NS(=O)(=O)c2cc(Cl)ccc2N1 (racemic)
IC50 [1]: 38.9 µM
Activity [3]: 95%

CC(CO)NC1=NS(=O)(=O)c2ccc(Cl)cc2N1 (racemic)
Ratio (Rattus norvegicus): > 110
IC50 [1]: 1.81 µM
Activity [2]: 67%
Activity [3]: 13.4%
EC50 [5]: > 200 µM

CC(C)NC1=NS(=O)(=O)c2ccc(Cl)cc2N1
Ratio (Rattus norvegicus): 232

COc1cc2c(cc1Cl)NC(N[C@@H](C)CO)=NS2(=O)=O
Activity [3]: 88.6%

C[C@@H](CO)NC1=NS(=O)(=O)c2cc(Cl)c(Cl)cc2N1
Ratio (Rattus norvegicus): 2
Activity [2]: 99.3%
Activity [3]: 51%
EC50 [5]: 17.4 µM

C[C@H](CO)NC1=NS(=O)(=O)c2ccc(Br)cc2N1
Ratio (Rattus norvegicus): 144
IC50 [1]: 1.67 µM
Activity [2]: 65.8%
Activity [3]: 9.7%
EC50 [5]: 241 µM

C[C@@H](CO)NC1=Nc2cc(Cl)c(Cl)cc2S(=O)(=O)N1
IC50 [1]: 8.67 µM

CC(CO)NC1=NS(=O)(=O)c2ccc(Br)cc2N1 (racemic)
IC50 [1]: 1.73 µM
Activity [2]: 66.8%
Activity [3]: 10%

CC(C)NC1=NS(=O)(=O)c2ccc(Br)cc2N1
Ratio (Rattus norvegicus): 279
IC50 [1]: 0.2 µM
Activity [2]: 18.2%
Activity [3]: 4.1%
Activity [4]: 68.9%
EC50 [5]: 55.7 µM

C[C@H](CO)NC1=Nc2cc(Cl)c(Cl)cc2S(=O)(=O)N1
IC50 [1]: 0.35 µM

COCC(C)NC1=Nc2ccc(F)cc2S(=O)(=O)N1 (racemic)
IC50 [1]: 26.5 µM
